Data from ChEMBL document CHEMBL4765239, “Discovery of a Novel Highly Selective Histamine H4 Receptor Antagonist for the Treatment of Atopic Dermatitis” (J Med Chem, 2018).
Calls of active or inactive are those of the source. No cut-off for these calls is given here.

Assays:
Mus musculus [1] = experiment: Anti-pruritus activity in oxazolone-induced Balb/c mouse model of atopic dermatitis assessed as reduction of scratching bouts at 50 mg/kg, po BID administered 30 mins prior to oxazolone challenge for 3 weeks and measured on day 25; type: functional, organism-based
Summary of the method: (§1)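 Female BALB/c mice (n=8), abdomen shaved. Sensitized on day 0 with topical 1% oxazolone (50 µL) in acetone/corn oil 4:1. From day 7, right ear challenged with 0.2% oxazolone (25 µL) 3 times weekly; left ear got vehicle. Oral dosing twice daily, 30 min before challenge, for 3 weeks. Scratching counted for 1 h after challenge on day 25. Ear thickness measured; ear fixed in 4% paraformaldehyde, 3 µm paraffin sections stained with H&E for epidermal thickness. Mean ± S.E.M., t-test.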

[2] = Tmax in ICR mouse at 50 mg/kg, po measured upto 24 hrs by LC-MS/MS analysis; type: ADME, organism-based; conditions: in vivo
Summary of the method: (§2)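 Female ICR mice, n=3 per group, given test compound orally. Blood sampled at 0.5, 1, 2, 4, 7 and 24 h post dose; plasma levels quantified by LC-MS/MS. Parameters from non-compartmental analysis.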

[3] = AUC (all) in ICR mouse at 50 mg/kg, po measured upto 24 hrs by LC-MS/MS analysis; type: ADME, organism-based; set-up: route oral, dose 50 mg/kg, time <=24; conditions: in vivo; summary of the method: as §2
[4] = Cmax in ICR mouse at 10 mg/kg, po measured upto 24 hrs by LC-MS/MS analysis; type: ADME, organism-based; set-up: route oral, dose 10 mg/kg, time <=24; conditions: in vivo; summary of the method: as §2
[5] = Protein binding in mouse plasma; type: ADME, cell-free; conditions: read-out: PPB (converted)
[6] = Cmax in ICR mouse at 2 mg/kg, po measured upto 24 hrs by LC-MS/MS analysis; type: ADME, organism-based; set-up: route oral, dose 2 mg/kg, time <=24; conditions: in vivo; summary of the method: as §2
[7] = Protein binding in human plasma; type: ADME, cell-free; conditions: read-out: PPB (converted)
[8] = molecular target: Histamine H2 receptor (Homo sapiens) (UniProt P25021); experiment: Displacement of [125I]-aminopotentidine from recombinant human histamine H2 receptor after 120 mins by radiometric scintillation counting analysis
Histamine H2 receptor (Homo sapiens), sequence (P25021 whole entry): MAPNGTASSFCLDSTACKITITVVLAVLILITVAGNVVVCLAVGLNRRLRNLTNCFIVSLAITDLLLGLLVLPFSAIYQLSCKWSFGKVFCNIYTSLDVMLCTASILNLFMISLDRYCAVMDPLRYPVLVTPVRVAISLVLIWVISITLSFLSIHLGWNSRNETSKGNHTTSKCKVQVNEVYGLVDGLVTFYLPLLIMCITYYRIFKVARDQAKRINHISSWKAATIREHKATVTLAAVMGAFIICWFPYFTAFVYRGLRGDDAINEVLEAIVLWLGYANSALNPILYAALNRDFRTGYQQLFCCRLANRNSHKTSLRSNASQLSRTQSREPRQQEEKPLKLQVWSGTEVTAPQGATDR

Mus musculus [9] = experiment: Anti-pruritus activity in ICR mouse with histamine-induced itching assessed as reduction of scratching bouts administered orally 30 mins prior to histamine challenge and measured upto 20 mins; type: functional, organism-based; conditions: dose 2-50 mg/kg, time 50.0 min
Mus musculus [10] = experiment: Anti-pruritus activity in ICR mouse with histamine-induced itching assessed as reduction of scratching bouts at 10 mg/kg, po administered 30 mins prior to histamine challenge and measured upto 20 mins; type: functional; set-up: scale not given: the % may be the effect or the level left; conditions: time 50 min
Summary of the method: (§3)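 Female ICR mice (n=8-10 per group), back skin clipped 24 h before. Oral dose in 20% hydroxypropyl-β-cyclodextrin given 30 min before intradermal pruritogen in saline: histamine 300 nmol, substance P 100 nmol or C48/80 100 µg. Scratching bouts counted from video for 20 min after injection. Mean ± S.E.M., Student's t-test.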

Mus musculus [11] = experiment: Anti-pruritus activity in ICR mouse with substance P-induced itching assessed as reduction of scratching bouts at 50 mg/kg, po administered 30 mins prior to […] and measured upto 20 mins; type: functional, organism-based; conditions: time 50.0 min; summary of the method: as §3
[12] = Ratio of anti-pruritus activity in ICR mouse with histamine-induced itching assessed as free plasma concentration causing 50% reduction of scratching bouts at 10 mg/kg, po administered 30 mins prior to histamine challenge and measured upto 20 mins to Ic50 for displacement of [3H]-histamine from recombinant mouse histamine H4 receptor expressed in CHO-K1 cell membranes
Summary of the method: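 Itch model: female ICR mice (n=8-10), back clipped 24 h earlier, dosed orally in 20% hydroxypropyl-β-cyclodextrin 30 min before intradermal histamine (300 nmol, saline). Scratching bouts were videorecorded for 20 min. Free plasma concentration taken at Tmax. Binding used CHO-K1 mouse H4R membranes with [3H]histamine in 50 mM Tris-HCl pH 7.4, 30 min at 27 °C, then filtration and scintillation counting.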

Mus musculus [13] = experiment: Antiinflammatory activity in oxazolone-induced Balb/c mouse model of atopic dermatitis assessed as reduction of epidermal thicken in skin lesions at 50 mg/kg, po BID administered 30 mins prior to oxazolone challenge for 3 weeks by hematoxylin and eosin staining based histopathological analysis; type: functional, organism-based; summary of the method: as §1
[14] = molecular target: T1, 5-hydroxytryptamine receptor 3A (Homo sapiens) (UniProt P46098); experiment: Displacement of [3H]BRL 43694 from human recombinant 5-HT3 receptor at 10 uM after 120 mins by scintillation counting analysis relative to control
T1 sequence (whole entry): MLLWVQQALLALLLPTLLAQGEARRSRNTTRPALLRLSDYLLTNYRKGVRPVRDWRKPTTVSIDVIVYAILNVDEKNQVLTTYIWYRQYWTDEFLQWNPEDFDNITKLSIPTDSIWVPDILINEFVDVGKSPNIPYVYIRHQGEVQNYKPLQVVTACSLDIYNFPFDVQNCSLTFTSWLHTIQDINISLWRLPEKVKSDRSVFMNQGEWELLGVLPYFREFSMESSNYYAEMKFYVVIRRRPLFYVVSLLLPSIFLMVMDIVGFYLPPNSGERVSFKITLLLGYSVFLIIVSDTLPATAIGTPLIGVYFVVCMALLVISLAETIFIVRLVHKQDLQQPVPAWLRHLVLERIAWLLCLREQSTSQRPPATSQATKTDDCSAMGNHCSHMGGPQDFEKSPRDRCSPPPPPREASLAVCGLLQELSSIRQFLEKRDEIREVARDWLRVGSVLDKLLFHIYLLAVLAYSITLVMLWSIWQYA

Histamine H3 receptor = Histamine H3 receptor (Homo sapiens, UniProt Q9Y5N1); experiment: Displacement of [3H]-N-alpha-methylhistamine from recombinant human histamine H3 receptor after 60 mins by radiometric scintillation counting analysis
Histamine H3 receptor, sequence (Q9Y5N1 whole entry): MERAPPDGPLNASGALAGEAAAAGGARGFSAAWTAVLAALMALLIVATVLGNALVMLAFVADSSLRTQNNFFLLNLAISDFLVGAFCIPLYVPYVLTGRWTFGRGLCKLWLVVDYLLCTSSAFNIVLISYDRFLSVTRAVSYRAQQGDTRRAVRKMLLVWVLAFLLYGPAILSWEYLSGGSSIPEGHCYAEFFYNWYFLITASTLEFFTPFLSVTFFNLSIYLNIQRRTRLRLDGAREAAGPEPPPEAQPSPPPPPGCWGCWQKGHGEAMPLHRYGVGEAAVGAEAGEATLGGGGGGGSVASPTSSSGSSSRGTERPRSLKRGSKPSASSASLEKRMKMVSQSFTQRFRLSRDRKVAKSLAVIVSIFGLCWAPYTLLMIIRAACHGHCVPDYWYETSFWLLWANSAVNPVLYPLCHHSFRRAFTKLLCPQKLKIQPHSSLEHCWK

Mus musculus [15] = experiment: Antiinflammatory activity in oxazolone-induced Balb/c mouse model of atopic dermatitis assessed as reduction of ear thickness at 50 mg/kg, po BID administered 30 mins prior to oxazolone challenge for 3 weeks and measured on day 27; type: functional, organism-based; summary of the method: as §1
[16] = Tmax in ICR mouse at 10 mg/kg, po measured upto 24 hrs by LC-MS/MS analysis; type: ADME, organism-based; conditions: in vivo; summary of the method: as §2
Mus musculus [17] = experiment: Anti-pruritus activity in ICR mouse with C48/80-induced itching assessed as reduction of scratching bouts at 50 mg/kg, po administered 30 mins prior to […] and measured upto 20 mins; type: functional, organism-based; conditions: time 50.0 min; summary of the method: as §3
Mus musculus [18] = experiment: Anti-pruritus activity in ICR mouse with histamine-induced itching assessed as free plasma concentration causing 50% reduction of scratching bouts at 10 mg/kg, po administered 30 mins prior to histamine challenge and measured upto 20 mins; type: functional; conditions: time 50 min
Summary of the method: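 Female ICR mice, oral dose in 20% hydroxypropyl-β-cyclodextrin 30 min before intradermal histamine (300 nmol). Scratching bouts counted over 20 min from video. Free plasma concentration at Tmax was plotted against the scratching response.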

[19] = Tmax in ICR mouse at 2 mg/kg, po measured upto 24 hrs by LC-MS/MS analysis; type: ADME, organism-based; conditions: in vivo; summary of the method: as §2

Tmax [2]: 30 min | AUC at 24 h [3]: 62600 ng·h/mL | Cmax [4]: 1820 ng/mL | fraction unbound [5]: 0.348 | Cmax [6]: 180 ng/mL | fraction unbound [7]: 0.265 | Activity [8]: inactive | inhibition [14]: 14% | Activity (Histamine H3 receptor): inactive | Tmax [16]: 30 min | Tmax [19]: 30 min
Compound: CNC1CN(c2nc3ncc(Br)cc3n3nnnc23)C1
Activity (Mus musculus [1]): Active | Activity (Mus musculus [9]): Dose-dependent effect | Activity (Mus musculus [10]): <=50% | Activity (Mus musculus [11]): Active | Ratio [12]: 3 | Activity (Mus musculus [13]): Active | Activity (Mus musculus [15]): Active | Activity (Mus musculus [17]): Active | Cp(f) (Mus musculus [18]): 1.89 µM
